From ChEMBL document CHEMBL4725466, “Discovery and SAR of Novel Disubstituted Quinazolines as Dual PI3Kalpha/mTOR Inhibitors Targeting Breast Cancer” (ACS Med Chem Lett, 2020)
In brackets after ≈: the same amount, converted by molar mass. Activity calls are given as the source filed them. The calls are words filed in the database; no cut-off is given here.

System: not listed separately
Test: Cytotoxicity against human primary fibroblasts assessed as cell viability at 10 uM after 48 hrs by celltiter-glo 2D luminescent assay relative to control
Format: cell-based, Fibroblast
Conditions: read-out: Activity
Summary of the method: (§1)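 2D CellTiter-Glo luminescent viability screen, single 10 μM compound concentration, in MDA-MB-468, MDA-MB-231 and MCF7 breast cancer cells and in normal human dermal fibroblasts; output reported as percent of viable cells.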

Point of comparison: `CS(=O)(=O)Nc1ccc(NC(=O)Nc2ccc(-c3nc(N4CCOCC4)c4ccccc4n3)cc2)cc1`, viability at 48 h, 10 µM 38%. Against it:
- O=C(NCCO)Nc1ccc(-c2nc(N3CCOCC3)c3ccccc3n2)cc1 — higher, 95%
- O=C(Nc1ccc(CCO)cc1)Nc1ccc(-c2nc(N3CCOCC3)c3ccccc3n2)cc1 — higher, 63%
- N=C(N)NS(=O)(=O)c1ccc(NC(=O)Nc2ccc(-c3nc(N4CCOCC4)c4ccccc4n3)cc2)cc1 — higher, 92%
- O=C(Nc1ccc(-c2nc(N3CCOCC3)c3ccccc3n2)cc1)Nc1ccc(S(=O)(=O)Nc2nccs2)cc1 — higher, 95%
- O=C(Nc1ccc(-c2nc(N3CCOCC3)c3ccccc3n2)cc1)Nc1cncnc1 — higher, 88%
- O=C(Nc1ccc(CO)cc1)Nc1ccc(-c2nc(N3CCOCC3)c3ccccc3n2)cc1 — higher, 86%

Biological target: PI3-kinase p110-alpha/p85-alpha (Homo sapiens, UniProt P42336)
Sequence (P27986 whole entry): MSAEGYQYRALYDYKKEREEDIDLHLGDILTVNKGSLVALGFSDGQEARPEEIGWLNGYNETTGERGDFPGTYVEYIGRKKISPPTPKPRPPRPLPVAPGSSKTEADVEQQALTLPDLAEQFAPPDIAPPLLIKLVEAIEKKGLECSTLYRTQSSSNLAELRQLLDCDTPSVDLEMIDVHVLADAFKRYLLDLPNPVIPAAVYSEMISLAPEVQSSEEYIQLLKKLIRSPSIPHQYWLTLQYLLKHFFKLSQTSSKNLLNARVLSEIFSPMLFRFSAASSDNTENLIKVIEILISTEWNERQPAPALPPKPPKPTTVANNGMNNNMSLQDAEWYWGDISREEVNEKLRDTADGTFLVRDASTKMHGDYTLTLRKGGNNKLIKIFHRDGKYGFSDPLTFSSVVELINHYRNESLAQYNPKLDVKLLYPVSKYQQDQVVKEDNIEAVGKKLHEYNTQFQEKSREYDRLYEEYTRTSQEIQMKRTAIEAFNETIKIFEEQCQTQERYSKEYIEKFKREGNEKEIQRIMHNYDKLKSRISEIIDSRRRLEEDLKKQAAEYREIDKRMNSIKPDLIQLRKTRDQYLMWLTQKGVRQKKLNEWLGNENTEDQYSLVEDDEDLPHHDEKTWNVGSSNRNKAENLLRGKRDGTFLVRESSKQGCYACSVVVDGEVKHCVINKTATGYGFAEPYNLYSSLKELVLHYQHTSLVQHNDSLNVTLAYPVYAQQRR
Sequence (P42336 whole entry): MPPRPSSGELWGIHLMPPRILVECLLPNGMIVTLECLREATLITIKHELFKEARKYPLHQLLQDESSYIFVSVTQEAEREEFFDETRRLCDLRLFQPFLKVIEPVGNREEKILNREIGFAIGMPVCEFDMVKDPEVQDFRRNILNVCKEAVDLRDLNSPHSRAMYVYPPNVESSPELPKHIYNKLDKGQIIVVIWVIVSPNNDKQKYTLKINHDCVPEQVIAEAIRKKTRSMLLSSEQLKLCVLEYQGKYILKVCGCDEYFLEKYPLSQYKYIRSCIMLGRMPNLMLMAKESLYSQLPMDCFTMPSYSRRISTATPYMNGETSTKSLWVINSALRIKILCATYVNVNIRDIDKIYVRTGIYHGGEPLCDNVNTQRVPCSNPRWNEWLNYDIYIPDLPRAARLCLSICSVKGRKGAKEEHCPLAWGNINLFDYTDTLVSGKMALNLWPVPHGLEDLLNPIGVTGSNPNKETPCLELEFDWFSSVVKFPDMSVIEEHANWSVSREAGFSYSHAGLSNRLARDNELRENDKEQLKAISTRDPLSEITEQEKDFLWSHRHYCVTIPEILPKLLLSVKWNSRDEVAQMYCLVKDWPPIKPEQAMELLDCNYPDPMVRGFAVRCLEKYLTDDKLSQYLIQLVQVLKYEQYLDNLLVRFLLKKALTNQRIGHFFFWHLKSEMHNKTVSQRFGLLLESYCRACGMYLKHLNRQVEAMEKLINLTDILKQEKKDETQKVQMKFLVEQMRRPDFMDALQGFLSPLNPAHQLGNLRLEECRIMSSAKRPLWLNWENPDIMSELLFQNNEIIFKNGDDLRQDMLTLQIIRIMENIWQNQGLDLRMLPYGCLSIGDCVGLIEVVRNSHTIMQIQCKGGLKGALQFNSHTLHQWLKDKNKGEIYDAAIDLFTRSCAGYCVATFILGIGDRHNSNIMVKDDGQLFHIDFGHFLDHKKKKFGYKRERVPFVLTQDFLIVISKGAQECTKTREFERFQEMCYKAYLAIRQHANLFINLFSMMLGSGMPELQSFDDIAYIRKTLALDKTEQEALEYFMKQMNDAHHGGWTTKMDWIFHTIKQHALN
Test: Inhibition of human PI3K p110alpha/p85alpha using PIP2 as substrate incubated for 10 mins followed by ATP addition and measured after 30 mins in presence of 10 uM ATP by HTRF assay
Format: protein-complex assay
Conditions: not given

Point of comparison: `O=C(Nc1ccc(CCO)cc1)Nc1ccc(-c2nc(N3CCOCC3)c3ccccc3n2)cc1`, IC50 1.41 nM. Against it:
- O=C(NCCO)Nc1ccc(-c2nc(N3CCOCC3)c3ccccc3n2)cc1 — 130-fold higher, 185 nM
- N=C(N)NS(=O)(=O)c1ccc(NC(=O)Nc2ccc(-c3nc(N4CCOCC4)c4ccccc4n3)cc2)cc1 — 13-fold higher, 18.5 nM
- O=C(Nc1ccc(-c2nc(N3CCOCC3)c3ccccc3n2)cc1)Nc1ccc(S(=O)(=O)Nc2nccs2)cc1 — 19-fold higher, 26.1 nM
- CS(=O)(=O)Nc1ccc(NC(=O)Nc2ccc(-c3nc(N4CCOCC4)c4ccccc4n3)cc2)cc1 — 4.4-fold higher, 6.2 nM
- O=C(Nc1ccc(-c2nc(N3CCOCC3)c3ccccc3n2)cc1)Nc1cncnc1 — 81-fold higher, 114 nM
- O=C(Nc1ccc(CO)cc1)Nc1ccc(-c2nc(N3CCOCC3)c3ccccc3n2)cc1 — 1.7-fold higher, 2.4 nM

System: MDA-MB-231
Test: Antiproliferative activity against human MDA-MB-231 cells assessed as cell viability at 10 uM after 48 hrs by celltiter-glo 2D luminescent assay relative to control
Format: functional
Conditions: read-out: Activity
Summary of the method: as §1

Point of comparison: `O=C(Nc1ccc(-c2nc(N3CCOCC3)c3ccccc3n2)cc1)Nc1cncnc1`, viability at 10 µM 138%. Against it:
- O=C(NCCO)Nc1ccc(-c2nc(N3CCOCC3)c3ccccc3n2)cc1 — higher, 146%
- O=C(Nc1ccc(CCO)cc1)Nc1ccc(-c2nc(N3CCOCC3)c3ccccc3n2)cc1 — higher, 192%
- N=C(N)NS(=O)(=O)c1ccc(NC(=O)Nc2ccc(-c3nc(N4CCOCC4)c4ccccc4n3)cc2)cc1 — higher, 152%
- O=C(Nc1ccc(-c2nc(N3CCOCC3)c3ccccc3n2)cc1)Nc1ccc(S(=O)(=O)Nc2nccs2)cc1 — higher, 140%
- CS(=O)(=O)Nc1ccc(NC(=O)Nc2ccc(-c3nc(N4CCOCC4)c4ccccc4n3)cc2)cc1 — lower, 137%
- O=C(Nc1ccc(CO)cc1)Nc1ccc(-c2nc(N3CCOCC3)c3ccccc3n2)cc1 — higher, 208%

System: MCF7
Test: Antiproliferative activity against human MCF7 cells assessed as cell viability at 10 uM after 48 hrs by celltiter-glo 2D luminescent assay relative to control
Format: functional
Conditions: read-out: Activity
Summary of the method: as §1

Point of comparison: `N=C(N)NS(=O)(=O)c1ccc(NC(=O)Nc2ccc(-c3nc(N4CCOCC4)c4ccccc4n3)cc2)cc1`, viability at 10 µM 30%. Against it:
- O=C(NCCO)Nc1ccc(-c2nc(N3CCOCC3)c3ccccc3n2)cc1 — higher, 31%
- O=C(Nc1ccc(CCO)cc1)Nc1ccc(-c2nc(N3CCOCC3)c3ccccc3n2)cc1 — lower, 7%
- O=C(Nc1ccc(-c2nc(N3CCOCC3)c3ccccc3n2)cc1)Nc1ccc(S(=O)(=O)Nc2nccs2)cc1 — higher, 40%
- CS(=O)(=O)Nc1ccc(NC(=O)Nc2ccc(-c3nc(N4CCOCC4)c4ccccc4n3)cc2)cc1 — lower, 8%
- O=C(Nc1ccc(-c2nc(N3CCOCC3)c3ccccc3n2)cc1)Nc1cncnc1 — lower, 21%
- O=C(Nc1ccc(CO)cc1)Nc1ccc(-c2nc(N3CCOCC3)c3ccccc3n2)cc1 — lower, 7%

System: not listed separately
Test: Kinetic aqueous solubility of compound in 2% DMSO/Phosphate buffer saline incubated for 90 mins under shaking condition by
Format: physicochemical
Conditions: 2% DMSO/phosphate buffered saline, read-out: Kinetic_solubility
Summary of the method: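 Maximum kinetic aqueous solubility measured in 2% DMSO/phosphate-buffered saline, pH 7.4.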

Point of comparison: `O=C(Nc1ccc(CCO)cc1)Nc1ccc(-c2nc(N3CCOCC3)c3ccccc3n2)cc1`, solubility kinetic at 1.5 h 5.9 µM (≈ 2.77 µg/mL). Against it:
- O=C(NCCO)Nc1ccc(-c2nc(N3CCOCC3)c3ccccc3n2)cc1 — 34-fold higher, 200 µM (≈ 78.7 µg/mL)
- N=C(N)NS(=O)(=O)c1ccc(NC(=O)Nc2ccc(-c3nc(N4CCOCC4)c4ccccc4n3)cc2)cc1 — within 1.5-fold, 6.1 µM (≈ 3.33 µg/mL)
- O=C(Nc1ccc(-c2nc(N3CCOCC3)c3ccccc3n2)cc1)Nc1ccc(S(=O)(=O)Nc2nccs2)cc1 — 1.9-fold lower, 3.1 µM (≈ 1.82 µg/mL)
- CS(=O)(=O)Nc1ccc(NC(=O)Nc2ccc(-c3nc(N4CCOCC4)c4ccccc4n3)cc2)cc1 — within 1.5-fold, 6.9 µM (≈ 3.58 µg/mL)
- O=C(Nc1ccc(-c2nc(N3CCOCC3)c3ccccc3n2)cc1)Nc1cncnc1 — 2.2-fold lower, 2.7 µM (≈ 1.15 µg/mL)
- O=C(Nc1ccc(CO)cc1)Nc1ccc(-c2nc(N3CCOCC3)c3ccccc3n2)cc1 — 2.4-fold higher, 14.3 µM (≈ 6.51 µg/mL)

System: MDA-MB-468
Test: Antiproliferative activity against human MDA-MB-468 cells assessed as cell viability at 10 uM after 48 hrs by celltiter-glo 2D luminescent assay relative to control
Format: functional
Conditions: read-out: Activity
Summary of the method: as §1

Point of comparison: `O=C(NCCO)Nc1ccc(-c2nc(N3CCOCC3)c3ccccc3n2)cc1`, viability at 10 µM 65%. Against it:
- O=C(Nc1ccc(CCO)cc1)Nc1ccc(-c2nc(N3CCOCC3)c3ccccc3n2)cc1 — higher, 74%
- N=C(N)NS(=O)(=O)c1ccc(NC(=O)Nc2ccc(-c3nc(N4CCOCC4)c4ccccc4n3)cc2)cc1 — lower, 51%
- O=C(Nc1ccc(-c2nc(N3CCOCC3)c3ccccc3n2)cc1)Nc1ccc(S(=O)(=O)Nc2nccs2)cc1 — lower, 59%
- CS(=O)(=O)Nc1ccc(NC(=O)Nc2ccc(-c3nc(N4CCOCC4)c4ccccc4n3)cc2)cc1 — higher, 66%
- O=C(Nc1ccc(-c2nc(N3CCOCC3)c3ccccc3n2)cc1)Nc1cncnc1 — lower, 56%
- O=C(Nc1ccc(CO)cc1)Nc1ccc(-c2nc(N3CCOCC3)c3ccccc3n2)cc1 — lower, 60%

System: MCF7
Test: Antiproliferative activity against human MCF7 cells assessed as reduction in cell viability after 48 hrs by celltiter-glo 3D luminescent assay
Format: functional, cell-based
Conditions: MCF7, 48 h
Summary of the method: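 MCF7 cells grown in 3D culture, viability read by CellTiter-Glo 3D luminescence; dose–response curves run up to 15 μM to derive IC50.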

Point of comparison: `N=C(N)NS(=O)(=O)c1ccc(NC(=O)Nc2ccc(-c3nc(N4CCOCC4)c4ccccc4n3)cc2)cc1`, IC50 300 nM. Against it:
- O=C(NCCO)Nc1ccc(-c2nc(N3CCOCC3)c3ccccc3n2)cc1 — 2.3-fold higher, 700 nM
- O=C(Nc1ccc(CCO)cc1)Nc1ccc(-c2nc(N3CCOCC3)c3ccccc3n2)cc1 — the same, 300 nM
- O=C(Nc1ccc(-c2nc(N3CCOCC3)c3ccccc3n2)cc1)Nc1ccc(S(=O)(=O)Nc2nccs2)cc1 — 6-fold higher, 1800 nM
- O=C(Nc1ccc(-c2nc(N3CCOCC3)c3ccccc3n2)cc1)Nc1cncnc1 — 5.3-fold higher, 1600 nM
- O=C(Nc1ccc(CO)cc1)Nc1ccc(-c2nc(N3CCOCC3)c3ccccc3n2)cc1 — 1.5-fold lower, 200 nM

System: not listed separately
Test: Half life in CD1 mouse liver microsomes at 1 uM incubated for 60 mins under shaking condition by LC-MS/MS analysis
Format: ADME, Microsome
Conditions: not given
Summary of the method: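 Metabolic stability in mouse liver microsomes with test compound at 1 μM; result expressed as t1/2 (min).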

Point of comparison: `O=C(Nc1ccc(-c2nc(N3CCOCC3)c3ccccc3n2)cc1)Nc1cncnc1`, half-life at 1 µM 24.5 min. Against it:
- O=C(NCCO)Nc1ccc(-c2nc(N3CCOCC3)c3ccccc3n2)cc1 — 2.2-fold higher, 53.1 min
- O=C(Nc1ccc(CCO)cc1)Nc1ccc(-c2nc(N3CCOCC3)c3ccccc3n2)cc1 — 1.6-fold higher, 38.2 min
- N=C(N)NS(=O)(=O)c1ccc(NC(=O)Nc2ccc(-c3nc(N4CCOCC4)c4ccccc4n3)cc2)cc1 — higher, > 60 min
- O=C(Nc1ccc(-c2nc(N3CCOCC3)c3ccccc3n2)cc1)Nc1ccc(S(=O)(=O)Nc2nccs2)cc1 — higher, > 60 min
- CS(=O)(=O)Nc1ccc(NC(=O)Nc2ccc(-c3nc(N4CCOCC4)c4ccccc4n3)cc2)cc1 — 2.4-fold higher, 60 min
- O=C(Nc1ccc(CO)cc1)Nc1ccc(-c2nc(N3CCOCC3)c3ccccc3n2)cc1 — higher, > 60 min

Biological target: Serine/threonine-protein kinase mTOR (Homo sapiens, UniProt P42345)
Test: Inhibition of human mTOR at 10 uM using 4EBP1 as substrate after 120 mins by [gamma-33P]-ATP assay
Conditions: not given
Summary of the method: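 Single-point kinase screen by HotSpot radioisotope filter binding assay; compound at 10 μM with 10 μM ATP, reported as percent inhibition of PI3Kα and mTOR.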

For `O=C(NCCO)Nc1ccc(-c2nc(N3CCOCC3)c3ccccc3n2)cc1`, the inhibition was “Active”.
With `O=C(Nc1ccc(CCO)cc1)Nc1ccc(-c2nc(N3CCOCC3)c3ccccc3n2)cc1` the inhibition was “Active”.
For `N=C(N)NS(=O)(=O)c1ccc(NC(=O)Nc2ccc(-c3nc(N4CCOCC4)c4ccccc4n3)cc2)cc1`, the inhibition was “Active”.
With `O=C(Nc1ccc(-c2nc(N3CCOCC3)c3ccccc3n2)cc1)Nc1ccc(S(=O)(=O)Nc2nccs2)cc1` the inhibition was “Active”.
For `CS(=O)(=O)Nc1ccc(NC(=O)Nc2ccc(-c3nc(N4CCOCC4)c4ccccc4n3)cc2)cc1`, the inhibition was “Active”.
For `O=C(Nc1ccc(CO)cc1)Nc1ccc(-c2nc(N3CCOCC3)c3ccccc3n2)cc1`, the inhibition was “Active”.

Biological target: PI3-kinase p110-alpha/p85-alpha (Homo sapiens) (UniProt P27986+P42336)
Test: Inhibition of human PI3K p110alpha/p85alpha at 10 uM using PIP2 as substrate incubated for 10 mins followed by ATP addition and measured after 30 mins in presence of 10 uM ATP by HTRF assay
Format: protein-complex assay
Conditions: not given

For `O=C(NCCO)Nc1ccc(-c2nc(N3CCOCC3)c3ccccc3n2)cc1`, the inhibition was “Active”.
For `O=C(Nc1ccc(CCO)cc1)Nc1ccc(-c2nc(N3CCOCC3)c3ccccc3n2)cc1`, the inhibition was “Active”.
In the case of `N=C(N)NS(=O)(=O)c1ccc(NC(=O)Nc2ccc(-c3nc(N4CCOCC4)c4ccccc4n3)cc2)cc1`, the inhibition is reported as “Active”.
In the case of `O=C(Nc1ccc(-c2nc(N3CCOCC3)c3ccccc3n2)cc1)Nc1ccc(S(=O)(=O)Nc2nccs2)cc1`, the inhibition is reported as “Active”.
In the case of `CS(=O)(=O)Nc1ccc(NC(=O)Nc2ccc(-c3nc(N4CCOCC4)c4ccccc4n3)cc2)cc1`, the inhibition is reported as “Active”.
With `O=C(Nc1ccc(CO)cc1)Nc1ccc(-c2nc(N3CCOCC3)c3ccccc3n2)cc1` the inhibition was “Active”.
